Measurements from ChEMBL document CHEMBL4428028, “Novel Combretastatin-2-aminoimidazole Analogues as Potent Tubulin Assembly Inhibitors: Exploration of Unique Pharmacophoric Impact of Bridging Skeleton and Aryl Moiety” (J Med Chem, 2016).
Active and inactive are the calls of the source. The rule behind the calls is not given here.

Legend:
MCF7 [1] = experiment: Antiproliferative activity against human MCF7 cells incubated for 48 hrs by sulforhodamine B assay; assay type: functional, cell-based; details: MCF7, 48 h
Procedure, shortened: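 MCF-7 cells (1 × 10⁵ cells/mL) attached 24 h in MEM with 10% FBS, 37 °C, 5% CO2. Exposed to serial dilutions, DMSO final <0.1%, for 48 h. TCA (50%) fixation, sulforhodamine B staining, IC50 determined. Three independent sets.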

HeLa = experiment: Antiproliferative activity against human HeLa cells incubated for 24 hrs by sulforhodamine B assay; assay type: functional, cell-based
Procedure, shortened: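 HeLa cells (1 × 10⁵ cells/mL) attached 24 h in MEM with 10% FBS, 37 °C, 5% CO2. Then treated with serial dilutions, DMSO final <0.1%, for 24 h. Fixed with 50% TCA, sulforhodamine B read-out, IC50 derived. Three independent experiments.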

MDA-MB-231 [2] = experiment: Antiproliferative activity against human MDA-MB-231 cells incubated for 24 hrs by sulforhodamine B assay; assay type: functional, cell-based; details: MDA-MB-231, 24 h
Procedure, shortened: (§1)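 Cells grown in DMEM with 2.2 g/L sodium bicarbonate, 10% FBS and antibiotic–antimycotic at 37 °C under 5% CO2. Compounds were dissolved in DMSO and diluted in medium (final DMSO <0.1%). Cells were exposed to a concentration series for 24 h, fixed with 50% TCA and stained with sulforhodamine B. IC50 was derived from three independent experiments.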

EMT6 = experiment: Antiproliferative activity against drug resistant mouse EMT6/AR1 cells incubated for 24 hrs by sulforhodamine B assay; assay type: functional, cell-based; details: EMT6, 24 h; procedure, shortened: as §1
Huh-7 = experiment: Antiproliferative activity against human HuH7 cells incubated for 24 hrs by sulforhodamine B assay; assay type: functional, cell-based; details: Huh-7, 24 h; procedure, shortened: as §1
MCF7 [3] = experiment: Induction of cell cycle arrest in human MCF7 cells assessed as accumulation at G1 phase at 5 nM incubated for 24 hrs by propidium iodide staining based flow cytometry (reference value: 49%); assay type: functional
MCF7 [4] = experiment: Induction of cell cycle arrest in human MCF7 cells assessed as accumulation at G1 phase at 10 nM incubated for 24 hrs by propidium iodide staining based flow cytometry (reference value: 49%); assay type: functional
MCF7 [5] = experiment: Induction of cell cycle arrest in human MCF7 cells assessed as accumulation at G1 phase at 50 nM incubated for 24 hrs by propidium iodide staining based flow cytometry (reference value: 49%); assay type: functional
MCF7 [6] = experiment: Induction of cell cycle arrest in human MCF7 cells assessed as accumulation at S phase at 5 nM incubated for 24 hrs by propidium iodide staining based flow cytometry (reference value: 35%); assay type: functional
MCF7 [7] = experiment: Induction of cell cycle arrest in human MCF7 cells assessed as accumulation at S phase at 10 nM incubated for 24 hrs by propidium iodide staining based flow cytometry (reference value: 35%); assay type: functional
MCF7 [8] = experiment: Induction of cell cycle arrest in human MCF7 cells assessed as accumulation at S phase at 50 nM incubated for 24 hrs by propidium iodide staining based flow cytometry (reference value: 35%); assay type: functional
MCF7 [9] = experiment: Induction of cell cycle arrest in human MCF7 cells assessed as accumulation at G2/M phase at 5 nM incubated for 24 hrs by propidium iodide staining based flow cytometry (reference value: 16%); assay type: functional
MCF7 [10] = experiment: Induction of cell cycle arrest in human MCF7 cells assessed as accumulation at G2/M phase at 10 nM incubated for 24 hrs by propidium iodide staining based flow cytometry (reference value: 16%); assay type: functional
MCF7 [11] = experiment: Induction of cell cycle arrest in human MCF7 cells assessed as accumulation at G2/M phase at 50 nM incubated for 24 hrs by propidium iodide staining based flow cytometry (reference value: 16%); assay type: functional
MDA-MB-231 [12] = experiment: Inhibition of cell migration of human MDA-MB-231 cells at 50 nM by wound closure assay; assay type: functional
Procedure, shortened: (§2)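 MDA-MB-231 cells grown to 90% confluency in 35 mm dishes and scratched with a microtip. Incubated without or with compound. Wound closure imaged at 0, 4 and 18 h and expressed as percent closure.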

MDA-MB-231 [13] = experiment: Inhibition of cell migration of human MDA-MB-231 cells at 150 nM by wound closure assay; assay type: functional; procedure, shortened: as §2
[14] = Inhibition of goat brain tubulin assembly incubated for 10 mins by spectrophotometry; design: species or system Ovis aries
Procedure, shortened: (§3)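 Goat brain tubulin (12 μM; glutamate-purified, >97% pure) held 10 min on ice with compound in 25 mM PIPES, 1 mM EGTA, 3 mM MgCl2, 1 M glutamate. Then 1 mM GTP added. Assembly followed at 350 nm, 37 °C, for 20 min. Three independent experiments.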

[15] = Binding affinity to goat brain tubulin assessed as reduction in binding of 5-(Quinolin-3-yl)-4-(3,4,5-trimethoxyphenyl)-1H-imidazol-2-amine to tubulin incubated for 15 mins by fluorescence based assay; design: species or system Ovis aries
Procedure, shortened: (§4)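 Goat brain tubulin (3 μM) was preincubated with competitor (1–20 μM) in 25 mM PIPES, pH 6.8, for 15 min at 25 °C. The 2-aminoimidazole probe (6 μM) was then added for 15 min at 25 °C. Emission was recorded at 420–520 nm with excitation at 350 nm. Ki was calculated as EC50/(1 + L/Kd). Three sets were run.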

Ovis aries [16] = organism: Ovis aries; experiment: Inhibition of goat brain tubulin assembly at 20 uM incubated for 10 mins by spectrophotometry; procedure, shortened: as §3
Tubulin (Homo sapiens) [17] = target: T1, Tubulin (Homo sapiens) (UniProt P68371+Q9H4B7+P0DPH7+P68366+Q13509+Q71U36+P04350+Q3ZCM7+P07437+P68363+Q9BQE3+Q6PEY2+Q13885+Q9BVA1+Q9BUF5); experiment: Induction of interphase microtubule network depolymerization in human MCF7 cells at 5 nM incubated for 24 hrs by immunostaining method; assay type: cell-based
Tubulin (Homo sapiens) [18] = target: T1, Tubulin (Homo sapiens); experiment: Induction of interphase microtubule network depolymerization in human MCF7 cells at 10 nM incubated for 24 hrs by immunostaining method; assay type: cell-based
MCF7 [19] = experiment: Induction of mitotic spindle disturbance in human MCF7 cells assessed as monopolar spindle formation at 5 and 10 nM incubated for 24 hrs by immunostaining; assay type: functional, cell-based
MCF7 [20] = experiment: Induction of mitosis block in human MCF7 cells assessed as phospho-histone H3 (Ser10) staining positive cells level at 5 nM incubated for 24 hrs by immunostaining (reference value: 8 +/- 1%); assay type: functional
MCF7 [21] = experiment: Induction of mitosis block in human MCF7 cells at 5 and 10 uM incubated for 24 hrs by immunostaining; assay type: functional, cell-based
MCF7 [22] = experiment: Induction of mitosis block in human MCF7 cells assessed as phospho-histone H3 (Ser10) staining positive cells level at 10 nM incubated for 24 hrs by immunostaining (reference value: 8 +/- 1%); assay type: functional
[23] = (§5) Binding affinity to goat brain tubulin incubated for 10 mins by tryptophan fluorescence quenching based assay; design: species or system Ovis aries
Procedure, shortened: (§6)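 Goat brain tubulin (2 μM), purified with 1 M glutamate, incubated 10 min at 25 °C with compound (1–20 μM) in 25 mM PIPES, pH 6.8. Tryptophan fluorescence read with excitation 295 nm. Kd obtained by fitting ΔF = ΔFmax·L/(Kd + L). Four independent sets.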

Ovis aries [24] = organism: Ovis aries; experiment: as §5; procedure, shortened: as §6
Ovis aries [25] = organism: Ovis aries; experiment: Binding affinity to goat brain tubulin at 5 and 10 uM incubated for 10 mins by fluorescence based assay
Procedure, shortened: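 Goat brain tubulin (2 μM) incubated 10 min at 25 °C with compound (5 and 10 μM) in 25 mM PIPES, pH 6.8. Ligand fluorescence spectra recorded at 420–520 nm, excitation 350 nm. Done three times.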

Ovis aries [26] = organism: Ovis aries; experiment: Binding affinity to goat brain tubulin incubated for 15 mins in presence of podophyllotoxin by fluorescence based assay; procedure, shortened: as §4
Ovis aries [27] = organism: Ovis aries; experiment: Binding affinity to goat brain tubulin incubated for 15 mins in presence of CA-4 by fluorescence based assay
Procedure, shortened: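 Tubulin (3 μM) preincubated with CA-4 (1–20 μM) in 25 mM PIPES, pH 6.8, 15 min at 25 °C. Then 6 μM compound added for another 15 min at 25 °C. Spectra 420–520 nm taken with excitation 350 nm. Ki from Ki = EC50/(1 + L/Kd). Three sets.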

Ovis aries [28] = organism: Ovis aries; experiment: Binding affinity to goat brain tubulin at 10 uM pre-incubated for 30 mins before 50 uM CA-4 exposure for 30 mins by fluorescence based assay
Procedure, shortened: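 Tubulin first incubated 30 min with test compound, then 30 min without or with 50 μM CA-4 or 50 μM podophyllotoxin. Read-out is fluorescence of the tubulin–compound complex.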

Ovis aries [29] = organism: Ovis aries; experiment: Binding affinity to goat brain tubulin at 10 uM pre-incubated for 30 mins before 50 uM podophyllotoxin exposure for 30 mins by fluorescence based assay
Procedure, shortened: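 Displacement assay: tubulin was first incubated with the 2-aminoimidazole ligand for 30 min. It was then incubated without or with 50 μM podophyllotoxin or 50 μM CA-4 for a further 30 min. The read-out was the drop in fluorescence of the tubulin–ligand complex.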

Ovis aries [30] = organism: Ovis aries; experiment: Binding affinity to goat brain tubulin at 6 uM incubated for 10 mins after 10 mins incubation with 10 and 30 uM vinblastine by fluorescence based assay
Ovis aries [31] = organism: Ovis aries; experiment: Binding affinity to goat brain tubulin at 6 uM […] with 10 and 30 uM paclitaxel by fluorescence based assay

COc1ccc(-c2[nH]c(N)nc2-c2cc(OC)c(OC)c(OC)c2)cc1O
IC50 (MCF7 [1]): 220 nM
IC50 (HeLa): 390 nM

COc1cc(-c2nc(N)[nH]c2-c2ccc(Cl)cc2)cc(OC)c1OC
IC50 (MCF7 [1]): 8000 nM
IC50 (HeLa): 3000 nM

COc1ccc(/C=C\c2cc(OC)c(OC)c(OC)c2)cc1O [COMBRETASTATIN A4]
IC50 (MCF7 [1]): 18 nM
IC50 (HeLa): 25 nM
IC50 (MDA-MB-231 [2]): 331 nM
IC50 (EMT6): 495 nM
IC50 (Huh-7): 430 nM
Activity (MCF7 [3]): 51%
Activity (MCF7 [4]): 41%
Activity (MCF7 [5]): 14%
Activity (MCF7 [6]): 23%
Activity (MCF7 [7]): 16%
Activity (MCF7 [8]): 23%
Activity (MCF7 [9]): 26%
Activity (MCF7 [10]): 43%
Activity (MCF7 [11]): 63%
inhibition at 0.05 µM (MDA-MB-231 [12]): 8%
inhibition at 0.15 µM (MDA-MB-231 [13]): 52%
IC50 [14]: 1700 nM
Kd [15]: 680 nM

COc1ccc(-c2[nH]c(N)nc2-c2cc(OC)c(OC)c(OC)c2)cc1OC
IC50 (MCF7 [1]): 71 nM
IC50 (HeLa): 68 nM
IC50 [14]: 11000 nM

COc1cc(-c2nc(N)[nH]c2-c2cccc(N)c2)cc(OC)c1OC
IC50 (MCF7 [1]): 6000 nM
IC50 (HeLa): 8000 nM

COc1cccc(-c2[nH]c(N)nc2-c2cc(OC)c(OC)c(OC)c2)c1
IC50 (MCF7 [1]): 18000 nM
IC50 (HeLa): 14000 nM

COc1cc(-c2nc(N)[nH]c2-c2ccc3[nH]ccc3c2)cc(OC)c1OC
IC50 (MCF7 [1]): 8000 nM
IC50 (HeLa): 3000 nM

COc1cc(-c2nc(N)[nH]c2-c2cc(OC)c(OC)c(OC)c2)cc(OC)c1OC
IC50 (MCF7 [1]): 12000 nM
IC50 (HeLa): 8000 nM

COc1ccc(-c2[nH]c(N)nc2-c2cc(OC)c(OC)c(OC)c2)cc1
IC50 (MCF7 [1]): 174 nM
IC50 (HeLa): 166 nM
IC50 [14]: 13000 nM

COc1cc(-c2nc(N)[nH]c2-c2cccnc2)cc(OC)c1OC
IC50 (MCF7 [1]): 13000 nM
IC50 (HeLa): 4000 nM

COc1cc(-c2nc(N)[nH]c2-c2ccc(N)nc2)cc(OC)c1OC
IC50 (MCF7 [1]): 21000 nM
IC50 (HeLa): 18000 nM

COc1cc([C@@H]2c3cc4c(cc3[C@H](O)[C@H]3COC(=O)[C@H]23)OCO4)cc(OC)c1OC [PODOFILOX]
Kd [15]: 300 nM

COc1cc(-c2nc(N)[nH]c2-c2ccc(F)cc2)cc(OC)c1OC
IC50 (MCF7 [1]): 3000 nM
IC50 (HeLa): 3400 nM

COc1cc(-c2nc(N)[nH]c2-c2ccccc2)cc(OC)c1OC
IC50 (MCF7 [1]): 27000 nM
IC50 (HeLa): 34000 nM

Nc1nc(-c2ccccc2)c(-c2ccccc2)[nH]1
IC50 (MCF7 [1]): 187 nM
IC50 (HeLa): 197 nM
inhibition (Ovis aries [16]): inactive

COc1cc(-c2nc(N)[nH]c2-c2cccc(O)c2)cc(OC)c1OC
IC50 (MCF7 [1]): 53000 nM
IC50 (HeLa): 18000 nM

COc1cc(-c2nc(N)[nH]c2-c2cnc3ccccc3c2)cc(OC)c1OC
IC50 (MCF7 [1]): 3 nM
IC50 (HeLa): 10 nM
IC50 (MDA-MB-231 [2]): 96 nM
IC50 (EMT6): 350 nM
IC50 (Huh-7): 335 nM
Activity (Tubulin (Homo sapiens) [17]): Active
Activity (Tubulin (Homo sapiens) [18]): Active
Activity (MCF7 [19]): Active
Activity (MCF7 [20]): 15%
Activity (MCF7 [21]): Active
Activity (MCF7 [22]): 26%
Activity (MCF7 [3]): 34%
Activity (MCF7 [4]): 16%
Activity (MCF7 [6]): 25%
Activity (MCF7 [7]): 10%
Activity (MCF7 [9]): 40%
Activity (MCF7 [10]): 74%
inhibition at 0.05 µM (MDA-MB-231 [12]): 56%
IC50 [14]: 1600 nM
inhibition ([14]; Ovis aries): Dose-dependent effect
Kd [23]: 1900 nM
Activity (Ovis aries [24]): Dose-dependent effect
Activity (Ovis aries [25]): Active
Activity (Ovis aries [26]): inactive
Activity (Ovis aries [27]): inactive
Activity (Ovis aries [28]): inactive
Activity (Ovis aries [29]): inactive
Activity (Ovis aries [30]): Active
Activity (Ovis aries [31]): Active
